ChEMBL document CHEMBL4616665, “Synthesis and Identification of a Novel Lead Targeting Survivin Dimerization for Proteasome-Dependent Degradation” (J Med Chem, 2020)
The source made the active and inactive calls. No cut-off for these calls is given here.

Assays:
[1] = tested on: LNCaP C4-2; assay: Down regulation of XIAP expression in human C4-2 cells by Western blot analysis; assay type: functional, cell-based
[2] = tested on: LNCaP C4-2; assay: Down regulation of survivin expression in human C4-2 cells by Western blot analysis; assay type: functional, cell-based
[3] = tested on: PC-3; assay: Down regulation of survivin expression in human PC3 cells by Western blot analysis; assay type: functional, cell-based
[4] = tested on: LNCaP C4-2; assay: Cytotoxicity against human C4-2 cells assessed as reduction in cell viability measured after 72 hrs by methylene blue staining based assay; assay type: functional; details: LNCaP C4-2, 72 h
How it was run: (§1)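 Methylene blue survival assay. Prostate cancer cells in RPMI with 10% FBS were seeded at 2000–3500 cells/well and exposed to a concentration series for 72 h. Cells were then methanol-fixed, stained with 1% methylene blue in 10 mM borate for 1 h, washed, and the dye dissolved in ethanol/0.1 M HCl (1:1). OD650nm was read. IC50 came from fitted dose–response curves; three independent experiments.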

[5] = tested on: PC-3; assay: Cytotoxicity against human PC3 cells assessed as reduction in cell viability measured after 72 hrs by methylene blue staining based assay; assay type: functional; details: PC-3, 72 h; how it was run: as §1
[6] = species on record: Homo sapiens; assay: Inhibition of p53-large T antigen (unknown origin) dimerization assessed as reduction in SEAP reporter expression measured after 24 hrs by mammalian two hybrid assay
How it was run: (§2)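 Mammalian two-hybrid assay in DU145 cells seeded at 1 × 10^5/well, cultured 24 h, then transfected with GAL4-DBD (pBIND) and VP16 (pACT) fusions plus pGSEAP reporter and a firefly luciferase plasmid. Survivin–survivin or p53–large T antigen pairs were used; vector served as control. Two days later, cells were treated for 24 h. SEAP was measured by chemiluminescence and normalized using luciferase for transfection efficiency.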

[7] = tested on: DU-145; assay: Effect on basal SEAP reporter activity in human DU145 cells measured after 24 hrs by mammalian two hybrid assay; assay type: ADME, cell-based; details: du-145, 24 h; how it was run: as §2
[8] = tested on: LNCaP C4-2; assay: Cytotoxicity against human C4-2 cells transfected with pcDNA3.1 assessed as reduction in cell viability measured after 72 hrs by methylene blue staining based assay; assay type: functional; details: LNCaP C4-2, 72 h; how it was run: as §1
[9] = tested on: LNCaP C4-2; assay: Cytotoxicity against human C4-2 cells transfected with HA-tagged survivin assessed as reduction in cell viability measured after 72 hrs by methylene blue staining based assay; assay type: functional; details: LNCaP C4-2, 72 h
[10] = tested on: PC-3; assay: Down regulation of XIAP expression in human PC3 cells by Western blot analysis; assay type: functional, cell-based
[11] = tested on: LNCaP C4-2; assay: Down regulation of CIAP1 expression in human C4-2 cells by Western blot analysis; assay type: functional, cell-based
[12] = tested on: PC-3; assay: Down regulation of CIAP1 expression in human PC3 cells by Western blot analysis; assay type: functional, cell-based
[13] = tested on: LNCaP C4-2; assay: Down regulation of CIAP2 expression in human C4-2 cells by Western blot analysis; assay type: functional, cell-based
[14] = tested on: PC-3; assay: Down regulation of CIAP2 expression in human PC3 cells by Western blot analysis; assay type: functional, cell-based
[15] = biological target: Baculoviral IAP repeat-containing protein 5 (Homo sapiens) (UniProt O15392); assay: Inhibition of survivin homodimerization in human C4-2 cells assessed as increase in survivin degradation by measuring survivin half life at 10 uM incubated up to 6 hrs in presence of cycloheximide by Western blot analysis (reference value: 2.2 hrs); assay type: cell-based; details: LNCaP C4-2
How it was run: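 C4-2 or PC-3 cells were pretreated with 10 μM cycloheximide for 1 h, then chased with or without 10 μM compound, or with DMSO, for 0–6 h. Remaining survivin was measured by Western blot with actin as loading control. Band densities were quantified from three independent experiments to derive half-life.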

[16] = biological target: Baculoviral IAP repeat-containing protein 5 (Homo sapiens) (UniProt O15392); assay: Inhibition of survivin homodimerization in human C4-2 cells assessed as increase in survivin degradation in presence of proteasome inhibitor MG132 by Western blot analysis; assay type: cell-based; details: LNCaP C4-2
How it was run: (§3)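 Cells were pretreated for 1 h with proteasome inhibitor MG132 or bortezomib before compound treatment. Survivin was then assessed by Western blot with actin loading control, quantified from three independent experiments.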

[17] = biological target: Baculoviral IAP repeat-containing protein 5 (Homo sapiens) (UniProt O15392); assay: Inhibition of survivin homodimerization in human C4-2 cells assessed as increase in survivin degradation in presence of proteasome inhibitor bortezomib by Western blot analysis; assay type: cell-based; details: LNCaP C4-2; how it was run: as §3
[18] = tested on: LNCaP C4-2; assay: Induction of apoptosis in human C4-2 cells assessed as increase in cleavage of caspase-3 by Western blot analysis; assay type: functional, cell-based
How it was run: (§4)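 C4-2 or PC-3 cells were treated at a range of concentrations, and cleaved caspase 3 was measured by Western blot. Quantification was from three independent experiments.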

[19] = tested on: PC-3; assay: Induction of apoptosis in human PC3 cells assessed as increase in cleavage of caspase-3 by Western blot analysis; assay type: functional, cell-based; how it was run: as §4
[20] = tested on: LNCaP C4-2; assay: Induction of apoptosis in human C4-2 cells at 3 uM measured after 48 hrs by Annexin V-FITC/propidium iodide staining based flow cytometry relative to control; assay type: functional
How it was run: (§5)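 C4-2 or PC-3 cells were treated with 3 μM compound or DMSO for 48 h, harvested, washed, and stained with annexin V-FITC and propidium iodide. Apoptosis was analysed by flow cytometry with excitation at 488 […]; three independent experiments.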

[21] = tested on: PC-3; assay: Induction of apoptosis in human PC3 cells at 3 uM measured after 48 hrs by Annexin V-FITC/propidium iodide staining based flow cytometry relative to control; assay type: functional; how it was run: as §5
[22] = tested on: PC-3; assay: Antitumor activity against human PC3 cells xenografted in NSG mouse assessed as suppression of tumor growth at 100 mg/kg, po administered via gavage every other day for 10 times and measured every 2 days during compound dosing; assay type: functional, organism-based
How it was run: (§6)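 PC-3 cells (3 × 10^6, in media) implanted in hind flanks of 6-week-old male NSG mice. Once tumors reached ~100 mm3, mice were randomized into two groups of 5. Vehicle (90% corn oil/10% DMSO) or 100 mg/kg was given by oral gavage every other day for ten doses. Body weight and tumor size were measured every 2 days. At sacrifice, tumors were excised for survivin Western blot and staining, and major organs were wet-weighed.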

[23] = Toxicity in NSG mouse xenografted in human PC3 cells assessed as effect on body weight at 100 mg/kg, po administered via gavage every other day for 10 times and measured every 2 days during compound dosing; assay type: organism-based, PC-3; details: in vivo, 48 h; how it was run: as §6
[24] = Toxicity in NSG mouse xenografted in human PC3 cells assessed as effect on heart weight at 100 mg/kg, po administered via gavage every other day for 10 times and measured post last dose; assay type: organism-based, PC-3; details: in vivo; how it was run: as §6
[25] = Toxicity in NSG mouse xenografted in human PC3 cells assessed as effect on liver weight at 100 mg/kg, po administered via gavage every other day for 10 times and measured post last dose; assay type: organism-based, PC-3; details: in vivo; how it was run: as §6
[26] = Toxicity in NSG mouse xenografted in human PC3 cells assessed as effect on kidney weight at 100 mg/kg, po administered via gavage every other day for 10 times and measured post last dose; assay type: organism-based, PC-3; details: in vivo; how it was run: as §6
[27] = Toxicity in NSG mouse xenografted in human PC3 cells assessed as effect on lung weight at 100 mg/kg, po administered via gavage every other day for 10 times and measured post last dose; assay type: organism-based, PC-3; details: in vivo; how it was run: as §6
[28] = Toxicity in NSG mouse xenografted in human PC3 cells assessed as effect on stomach weight at 100 mg/kg, po administered via gavage every other day for 10 times and measured post last dose; assay type: organism-based, PC-3; details: in vivo; how it was run: as §6
[29] = tested on: PC-3; assay: Antitumor activity against human PC3 cells xenografted in NSG mouse assessed as reduction in tumor size at 100 mg/kg, po administered via gavage every other day for 10 times and measured post last dose; assay type: functional, organism-based; how it was run: as §6
[30] = tested on: PC-3; assay: Antitumor activity against human PC3 cells xenografted in NSG mouse assessed as change in tumor color at 100 mg/kg, po administered via gavage every other day for 10 times and measured post last dose; assay type: functional, organism-based; how it was run: as §6
[31] = biological target: Baculoviral IAP repeat-containing protein 5 (Homo sapiens) (UniProt O15392); assay: In vivo inhibition of survivin in NSG mouse xenografted in human PC3 cells assessed as reduction in survivin expression at 100 mg/kg, po administered via gavage every other day for 10 times and measured post last dose by Western blot analysis; assay type: functional, organism-based; details: PC-3; how it was run: as §6
[32] = biological target: Baculoviral IAP repeat-containing protein 5 (Homo sapiens) (UniProt O15392); assay: In vivo inhibition of survivin in NSG mouse xenografted in human PC3 cells assessed as reduction in survivin expression at 100 mg/kg, po administered via gavage every other day for 10 times and measured post last dose by immunofluorescence analysis; assay type: functional, organism-based; details: PC-3; how it was run: as §6
[33] = Solubility of the compound in corn oil; assay type: physicochemical
[34] = biological target: Baculoviral IAP repeat-containing protein 5 (Homo sapiens) (UniProt O15392); assay: Inhibition of survivin homodimerization in human PC3 cells assessed as increase in survivin degradation by measuring survivin half life at 10 uM incubated up to 6 hrs in presence of cycloheximide by Western blot analysis (reference value: 2.3 hrs); details: PC-3
[35] = tested on: PC-3; assay: Cytotoxicity against human PC3 cells assessed as reduction in cell viability by MTT assay; assay type: functional, cell-based

Chain of Baculoviral IAP repeat-containing protein 5 (Homo sapiens) (O15392 whole entry): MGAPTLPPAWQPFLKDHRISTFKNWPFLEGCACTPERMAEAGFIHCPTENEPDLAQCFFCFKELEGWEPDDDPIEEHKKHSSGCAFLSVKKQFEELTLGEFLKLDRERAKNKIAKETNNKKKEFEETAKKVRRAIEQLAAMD

Structure (SMILES): Fc1ccc(Nc2nc3ccccc3nc2Nc2ccc(F)cc2)cc1
- Activity [1]: inactive
- Activity [2]: Active
- Activity [3]: Active
- IC50 [4]: 3.1 µM
- IC50 [5]: 4.8 µM
- inhibition [6]: inactive
- Activity [7]: Non-Toxic
- IC50 [8]: 2 µM
- IC50 [9]: 7 µM
- Activity [10]: inactive
- Activity [11]: inactive
- Activity [12]: inactive
- Activity [13]: inactive
- Activity [14]: inactive
- T1/2 [15]: 50 min
- inhibition [16]: inactive
- inhibition [17]: inactive
- Activity [18]: Dose-dependent effect
- Activity [19]: Dose-dependent effect
- Activity [20]: 48%
- Activity [21]: 39%
- Activity [22]: Active
- Activity [23]: Non-Toxic
- Activity [24]: Non-Toxic
- Activity [25]: Non-Toxic
- Activity [26]: Non-Toxic
- Activity [27]: Non-Toxic
- Activity [28]: Non-Toxic
- Activity [29]: Active
- Activity [30]: Active
- inhibition [31]: Active
- inhibition [32]: Active
- solubility [33]: Soluble
- T1/2 [34]: 25 min

Structure (SMILES): Cc1cccc(Nc2nc3nonc3nc2N/N=C/c2ccc(-c3ccc(Cl)c([N+](=O)[O-])c3)o2)c1C
- IC50 [35]: 7.2 µM

Structure (SMILES): Cc1cccc(Nc2nc3nonc3nc2N/N=C/c2ccc(-c3cccc(C(=O)O)c3)o2)c1C
- IC50 [4]: 9.1 µM
- IC50 [5]: 8.1 µM

Structure (SMILES): O=C1N=c2ccc(Nc3nc4nonc4nc3N/N=C/c3ccccc3OCc3ccc(Cl)cc3Cl)cc2=N1
- IC50 [35]: 60.3 µM

Structure (SMILES): Cc1ccc(-c2ccc(/C=N/Nc3nc4nonc4nc3Nc3ccc(Br)cc3)o2)cc1Cl
- IC50 [35]: 3.3 µM

Structure (SMILES): O=C(Nc1nc2ccccc2nc1Nc1ccc(F)cc1)c1ccccc1
- IC50 [4]: 12.7 µM
- IC50 [5]: 19.7 µM

Structure (SMILES): CCOC(=O)c1ccc(Nc2nc3nonc3nc2N/N=C/c2c[nH]nc2-c2ccccc2)cc1
- IC50 [35]: 3.5 µM

Structure (SMILES): Cc1cccc(Nc2nc3ccccc3nc2Nc2cccc(C)c2C)c1C
- IC50 [4]: 17.6 µM
- IC50 [5]: 24.8 µM

Structure (SMILES): CC(C)(C)c1ccc(Nc2nc3ccccc3nc2Nc2ccc(C(C)(C)C)cc2)cc1
- IC50 [4]: 18.6 µM
- IC50 [5]: 18.2 µM

Structure (SMILES): Cc1cccc(Nc2nc3nonc3nc2N/N=C/c2cc3c(cc2[N+](=O)[O-])OCO3)c1C
- IC50 [35]: 2.6 µM

Structure (SMILES): O=C(Nc1nc2ccccc2nc1Nc1ccc(F)cc1)c1ccc2c(c1)OCO2
- IC50 [4]: 14.3 µM
- IC50 [5]: 20.7 µM
